Compounds with a hit are over-represented: about 3.5% of the library has one in this group of screens.
FGF22 binding: binders of recombinant human FGF22 by thermal shift; Q9HCT0; SYPRO orange fluorescence; percent of sucrose octasulfate shift, DMSO zero; activity (Tm shift, normalised), % at 9.99 µM; 1.5% of 340,000 active; AID 651658;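 active means mean Tm shift, scaled 0 neutral to 100 positive control, at about 1.3% or above, every replicate too, limit read from the data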
HIV Env fusion: HIV envelope-mediated fusion inhibition; HeLa-JRFL Env/CEM21 cell fusion, luciferase; inhibition, % at 12.3 µM; 1.1% of 360,000 active;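 active means mean replicate inhibition score of at least 50 and every replicate individually at or above 50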;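 further: 0% = plate neutral controls and 100% = maraviroc near 300 nM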
PGC1a acetyl inh: modulators of PGC1a acetylation; inhibition, % at 15.6 µM; 0.17% of 350,000 active; U2OS PGC1a acetylation, AlphaScreen anti-acetyl-lysine; with virally co-expressed GCN5 acetyltransferase; AID 651687;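 active means every replicate shows inhibition of at least 40%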;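 further: 0% = neutral control wells and 100% = positive control wells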
ERAP1 HTS inh: inhibitors of human ERAP1 aminopeptidase | Q9NZ08 | recombinant ERAP1, Leu-AMC fluorescence, 60 min | inhibition, % at 10.7 µM | 0.15% of 340,000 active | AID 652197;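 active means mean replicate inhibition of at least 30%, or all replicates individually reaching that 30% level; inactive means mean below 30% and not every replicate reaching it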;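 further: 0% = neutral control wells and 100% = L-leucinethiol positive control wells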
Target sequence (Q9NZ08 whole entry, looked up): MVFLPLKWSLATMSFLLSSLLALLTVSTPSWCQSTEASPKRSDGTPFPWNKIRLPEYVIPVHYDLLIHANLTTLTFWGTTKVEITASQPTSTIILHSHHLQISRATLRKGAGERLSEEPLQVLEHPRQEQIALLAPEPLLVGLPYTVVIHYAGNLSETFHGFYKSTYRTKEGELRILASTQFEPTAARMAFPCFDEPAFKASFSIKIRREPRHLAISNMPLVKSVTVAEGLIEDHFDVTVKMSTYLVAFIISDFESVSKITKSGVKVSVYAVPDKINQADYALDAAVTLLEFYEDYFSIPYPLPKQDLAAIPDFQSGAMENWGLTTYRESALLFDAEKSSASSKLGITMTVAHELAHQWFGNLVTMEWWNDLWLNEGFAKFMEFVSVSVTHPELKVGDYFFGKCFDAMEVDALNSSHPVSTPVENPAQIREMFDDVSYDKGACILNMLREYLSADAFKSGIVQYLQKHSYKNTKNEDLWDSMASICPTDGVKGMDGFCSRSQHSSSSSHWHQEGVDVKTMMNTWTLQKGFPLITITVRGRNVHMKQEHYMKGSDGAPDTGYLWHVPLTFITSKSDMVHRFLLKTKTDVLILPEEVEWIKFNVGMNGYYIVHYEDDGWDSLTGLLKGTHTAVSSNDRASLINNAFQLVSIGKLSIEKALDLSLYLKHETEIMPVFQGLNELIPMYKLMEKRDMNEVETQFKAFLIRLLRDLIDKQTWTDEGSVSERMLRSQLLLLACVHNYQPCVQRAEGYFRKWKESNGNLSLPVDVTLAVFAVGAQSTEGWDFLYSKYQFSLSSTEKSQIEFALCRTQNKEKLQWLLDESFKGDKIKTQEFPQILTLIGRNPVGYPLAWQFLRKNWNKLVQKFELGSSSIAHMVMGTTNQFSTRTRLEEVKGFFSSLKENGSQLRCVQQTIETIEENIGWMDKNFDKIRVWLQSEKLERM
Cneo AK release: Cryptococcus neoformans lysis via adenylate kinase release; C. neoformans lysis, adenylate kinase release luminescence, 4 h; normalised: neutral wells 0, clomiphene wells 100; lysis activity, % at 15 µM; 0.2% of 360,000 active; AID 651654;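 active means mean lysis activity across replicates of at least 80%, whatever share of replicates individually reach that level; inactive means mean lysis activity below 80%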
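Material: C. neoformans cells | Amount: Yeast cell density of 5 × 10^6 cells/mL | Medium: Fresh YPD growth medium | Dosing: Single dose | Times: Static 4 h at 37 °C with compound, 1 h detection | Detection: AK luminescence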
rRNA inh HTS: inhibits bacterial ribosomal RNA function over humanized ribosomes; E. coli WT GFP vs humanized-ribosome RFP mutants, fluorescence, 24 h; active compounds read low; DMSO median 0, no signal -100; GFP signal change (wild-type ribosome), % (test concentration not listed); 1.6% of 350,000 active;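 active means significant combined selectivity score with lowered wild-type GFP, culture density cut under 30%, mutant RFP and density less affected; inactive means any of these conditions unmet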
Active calls of the source: *; ! = not active in a repeat; [ ] = dose if it differs, or a comment.

`Cc1ccc(S(=O)(=O)N[C@@H]2CC[C@H](CCNC(=O)c3ccccc3F)O[C@H]2CO)cc1` gave FGF22 binding 0.0, HIV Env fusion 66.3*[16.7 µM], PGC1a acetyl inh -13.5, ERAP1 HTS inh -1.8, Cneo AK release 22.1 and rRNA inh HTS 0.3.
Screening Nc1ccc2cc3[nH]c4cc(N)ccc4c3nc2c1 returned FGF22 binding -0.2, HIV Env fusion 60.8*, PGC1a acetyl inh 12.2, ERAP1 HTS inh -1.9 and rRNA inh HTS 59.5.
For COc1ccc(-c2ccc(-c3nnn(CC(C)=O)n3)cc2)cc1 the results were HIV Env fusion -125.4, PGC1a acetyl inh -0.2 and Cneo AK release -0.2.
Screening CCOc1cc(/C=N/NC(=O)CCCC(=O)NC2CCCCC2)ccc1O returned FGF22 binding -0.4, HIV Env fusion 6.2, PGC1a acetyl inh -10.1, ERAP1 HTS inh 0.4, Cneo AK release 101.7* and rRNA inh HTS -8.4.
`Nc1ccc(N=Nc2ccc(O)cc2)c(N)n1` gave FGF22 binding -0.7, HIV Env fusion -23.2, ERAP1 HTS inh 5.2 and rRNA inh HTS -15.5*.
COc1ccccc1C(=O)Nc1c(C(=O)N(CCN(C)C)Cc2ccco2)oc2ccccc12 was read as FGF22 binding -0.2, HIV Env fusion 16.8, ERAP1 HTS inh -1.1, Cneo AK release 2.8 and rRNA inh HTS -40.0*.
`C[C@@H]1CN([C@@H](C)CO)C(=O)c2c(c3ccccc3n2C)-c2ccccc2CO[C@H]1CN(C)Cc1ccncc1` gave FGF22 binding 0.2, PGC1a acetyl inh 1.9, ERAP1 HTS inh 1.3, Cneo AK release -1.2 and rRNA inh HTS 1.4.
`C[C@H](CO)N1C[C@H](C)[C@@H](CN(C)S(=O)(=O)c2cccs2)OCCCC[C@H](C)Oc2ccc(NS(=O)(=O)c3ccc(Cl)cc3)cc2C1=O` gave FGF22 binding -0.7, HIV Env fusion 12.6[16.7 µM], PGC1a acetyl inh 2.8, ERAP1 HTS inh -1.0, Cneo AK release 0.2 and rRNA inh HTS -4.8.
`COCC(C)n1c(-c2ccc3c(c2)NC(=O)CO3)csc1=Nc1ccc(OC(F)F)cc1` (stereo unspecified) gave FGF22 binding 1.0, HIV Env fusion 83.2*!, PGC1a acetyl inh 15.6, ERAP1 HTS inh -0.5 and rRNA inh HTS 0.3.
`Cc1ccc(NC(=O)C2CCCN(S(=O)(=O)c3cccnc3)C2)cc1C` (stereo unspecified) gave FGF22 binding -0.1, HIV Env fusion 2.9, PGC1a acetyl inh 6.1, ERAP1 HTS inh 0.3 and rRNA inh HTS -0.7.
Cc1ccc(CNc2nc3ccccc3n2C)cc1 was read as FGF22 binding 0.1, HIV Env fusion -27.5, PGC1a acetyl inh 2.5, ERAP1 HTS inh 0.1, Cneo AK release -5.1 and rRNA inh HTS 6.3.
Cc1ccc(C(=O)Nc2ccc(N3CCCC3)cc2)c(C)c1 was read as HIV Env fusion -12.0, PGC1a acetyl inh -10.2, ERAP1 HTS inh -2.7 and rRNA inh HTS -36.3*.
O=C(Nc1ccc(F)cc1)N[C@@H]1CC[C@@H](CCNS(=O)(=O)c2ccccc2F)O[C@@H]1CO was read as FGF22 binding 0.1, HIV Env fusion -14.1[16.7 µM], PGC1a acetyl inh 6.2, ERAP1 HTS inh 0.2, Cneo AK release -6.2 and rRNA inh HTS -2.3.
For N#Cc1ccc2[nH]cc(C3c4cc(F)ccc4C=C(c4ccsc4)N3c3ccc(C#CCCO)cc3)c2c1 (stereo unspecified) the results were FGF22 binding 0.0, HIV Env fusion 10.6, ERAP1 HTS inh 0.4 and rRNA inh HTS -24.9.
`O=C(NCc1ccco1)C1CCN(c2ccc(S(=O)(=O)N3CCOCC3)cc2[N+](=O)[O-])CC1` gave FGF22 binding 0.2, HIV Env fusion -13.6, PGC1a acetyl inh 0.9, ERAP1 HTS inh -0.5, Cneo AK release -0.1 and rRNA inh HTS 0.9.
For O=C(NCc1ccc(F)cc1)[C@H]1[C@H](CO)[C@H]2Cn3c(ccc(-c4cccnc4)c3=O)[C@@H]1N2 the results were FGF22 binding 0.0, PGC1a acetyl inh -0.8, ERAP1 HTS inh 4.5, Cneo AK release -0.8 and rRNA inh HTS 1.3.
For O=C1Nc2ccccc2N=C(c2ccc3c(c2)OCO3)C1N(C(=O)c1ccc2ccccc2c1)C1CC1 (stereo unspecified) the results were FGF22 binding -0.3, HIV Env fusion 55.6*, PGC1a acetyl inh -3.3, Cneo AK release -17.8 and rRNA inh HTS -2.6.
CC1(C(=O)NCCCN2CCOCC2)Oc2cccnc2NC1=O (stereo unspecified) was read as FGF22 binding 43.3*, HIV Env fusion 6.2, PGC1a acetyl inh 7.2, ERAP1 HTS inh -0.3, Cneo AK release -0.7 and rRNA inh HTS -3.8.
Cc1ccc(SCc2cc(=O)[nH]c(/N=C(\N)Nc3ccccc3Sc3ccccc3)n2)cc1 was read as HIV Env fusion 7.8.
O=C(CN1C(=O)CCC1=O)Nc1nc(-c2ccc3ccccc3c2)cs1 was read as FGF22 binding 43.5*, HIV Env fusion -9.7, PGC1a acetyl inh -0.1, ERAP1 HTS inh 1.2 and rRNA inh HTS -13.4.
Screening NCCNC(=O)Cc1cccc(NC(=O)Cc2ccc(Nc3ncnc4c3ncn4[C@@H]3O[C@H](CO)[C@@H](O)[C@H]3O)cc2)c1 returned FGF22 binding -0.1, HIV Env fusion 3.4, PGC1a acetyl inh -1.8, ERAP1 HTS inh -3.2, Cneo AK release 1.1 and rRNA inh HTS 2.3.
Screening N#Cc1cccc(-c2ccc3c(c2)[C@H]2[C@H](CCN2C(=O)c2ccccc2F)[C@H](CO)N3)c1 returned PGC1a acetyl inh -12.1, Cneo AK release -22.3 and rRNA inh HTS -25.5*.
Screening COc1ccc(OC)c(NC(=O)COC(=O)C2CCC2)c1 returned FGF22 binding 0.1, HIV Env fusion 0.8, PGC1a acetyl inh 8.7, ERAP1 HTS inh -3.5, Cneo AK release 3.1 and rRNA inh HTS 21.8.
`COc1ccc(NC(=O)c2ccco2)cc1NC(=O)c1cccc(OC(C)C)c1` gave HIV Env fusion 112.8*, PGC1a acetyl inh -1.7 and Cneo AK release -6.4.
Screening O=Cc1cc(N=Nc2ccc(S(=O)(=O)O)cc2)ccc1O returned FGF22 binding 0.8, HIV Env fusion 0.3, ERAP1 HTS inh 10.1 and rRNA inh HTS -20.4*.
For COc1cc(CN2CCN(Cc3ccccc3C(F)(F)F)CC2)cc(OC)c1OC the results were FGF22 binding 0.3, HIV Env fusion -8.8, PGC1a acetyl inh 63.3*, ERAP1 HTS inh -1.0, Cneo AK release -1.4 and rRNA inh HTS 3.0.
Screening NC(=O)NC(Cc1ccccc1)C(=O)NCC1(N2CCCCC2)CCCCC1 (stereo unspecified) returned HIV Env fusion -14.3 and Cneo AK release -0.4.
For COc1ccc(-c2noc(CN3CCN(c4ccccc4)CC3)n2)cc1 the results were FGF22 binding -0.4, HIV Env fusion 16.2, PGC1a acetyl inh 6.0, ERAP1 HTS inh 1.3, Cneo AK release -0.1 and rRNA inh HTS -4.8.
`CC1CCN(C(=O)c2cccc(S(=O)(=O)N3CCN(c4ccccc4)CC3)c2)CC1` gave FGF22 binding 0.1, HIV Env fusion 19.9, ERAP1 HTS inh -1.5 and rRNA inh HTS 14.1.
Screening CC(=O)c1ccc(NC(=S)NN2C(C)CCCC2C)cc1 (stereo unspecified) returned FGF22 binding 43.3*, HIV Env fusion 15.3, ERAP1 HTS inh 3.5 and rRNA inh HTS 5.6.
